Results as given in ChEMBL document CHEMBL3046220, “Bioactive saponin from tea seed pomace with inhibitory effects against Rhizoctonia solani” (J Agric Food Chem, 2010).

Experiments:
Rhizoctonia solani [1] = experiment: Antifungal activity against Rhizoctonia solani AG-4 assessed as inhibition of colony size at 100 ppm at 27 degC measured after 48 hr; format: functional; conditions: AG-4, 48 h
Procedure, shortened: (§1)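 R. solani AG-4 RST-04 was kept on PDA slants. Samples were dissolved in distilled water, with distilled water as the control. Growth was on PDA plates at 27 °C for 48 h. Colony size was measured as mean ± SE (n = 8). Inhibition % = [(control colony size − treatment colony size)/control colony size] × 100. Groups were compared by Duncan's multiple-range test (p = 0.05).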

Rhizoctonia solani [2] = experiment: Antifungal activity against Rhizoctonia solani AG-4 assessed as inhibition of colony size at 60 ppm at 27 degC measured after 48 hr; format: functional; conditions: AG-4, 48 h; procedure, shortened: as §1
Rhizoctonia solani [3] = experiment: Antifungal activity against Rhizoctonia solani AG-4 assessed as inhibition of colony size at 10 ppm at 27 degC measured after 48 hr; format: functional; conditions: AG-4, 48 h; procedure, shortened: as §1
Rhizoctonia solani [4] = experiment: Antifungal activity against Rhizoctonia solani AG-4 assessed as inhibition of mycelial growth at 27 degC measured after 48 hr; format: functional, organism-based
Rhizoctonia solani [5] = experiment: Antifungal activity against Rhizoctonia solani AG-4 assessed as inhibition of colony size at 30 ppm at 27 degC measured after 48 hr; format: functional; conditions: AG-4, 48 h; procedure, shortened: as §1
Rhizoctonia solani [6] = experiment: Antifungal activity against Rhizoctonia solani AG-4 assessed as inhibition of colony size at 125 ppm at 27 degC measured after 48 hr; format: functional; conditions: AG-4, 48 h; procedure, shortened: as §1
Rhizoctonia solani [7] = experiment: Antifungal activity against Rhizoctonia solani AG-4 assessed as inhibition of colony size at 25 ppm at 27 degC measured after 48 hr; format: functional; conditions: AG-4, 48 h
Procedure, shortened: (§2)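 R. solani AG-4 RST-04 was grown on potato dextrose agar plates at 27 °C for 48 h, with the reference fungicide tested across 0.25-250 ppm. Samples were dissolved in distilled water, and plates given distilled water alone served as control. Colony size was read as the mean of n = 8. Inhibition (%) = [(control colony size − treated colony size)/control colony size] × 100.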

Rhizoctonia solani [8] = experiment: Antifungal activity against Rhizoctonia solani AG-4 assessed as inhibition of colony size at 2.5 ppm at 27 degC measured after 48 hr; format: functional; conditions: AG-4, 48 h; procedure, shortened: as §2
Rhizoctonia solani [9] = experiment: Antifungal activity against Rhizoctonia solani AG-4 assessed as inhibition of colony size at 0.25 ppm at 27 degC measured after 48 hr; format: functional; conditions: AG-4, 48 h; procedure, shortened: as §2
Rhizoctonia solani [10] = experiment: Antifungal activity against Rhizoctonia solani AG-4 assessed as inhibition of colony size at 250 ppm at 27 degC measured after 48 hr; format: functional; conditions: AG-4, 48 h; procedure, shortened: as §2

Row | Structure (SMILES) | inhibition at 100 ppm (Rhizoctonia solani [1]) [%] | inhibition at 60 ppm (Rhizoctonia solani [2]) [%] | inhibition at 10 ppm (Rhizoctonia solani [3]) [%] | IC50 (Rhizoctonia solani [4]) [ppm] | inhibition at 30 ppm (Rhizoctonia solani [5]) [%] | inhibition at 125 ppm (Rhizoctonia solani [6]) [%] | inhibition at 25 ppm (Rhizoctonia solani [7]) [%] | inhibition at 2.5 ppm (Rhizoctonia solani [8]) [%] | inhibition at 0.25 ppm (Rhizoctonia solani [9]) [%] | inhibition at 250 ppm (Rhizoctonia solani [10]) [%]
1 | C/C=C(/C)C(=O)O[C@H]1CC(C)(C)C[C@H]2C3=CC[C@@H]4[C@@]5(C)CC[C@H](O[C@@H]6O[C@H](C(=O)O)[C@@H](O)[C@H](O[C@@H]7OC[C@H](O)[C@H](O)[C@H]7O[C@@H]7O[C@H](CO)[C@@H](O)[C@H](O)[C@H]7O)[C@H]6O[C@@H]6O[C@H](CO)[C@H](O)[C@H](O)[C@H]6O)[C@@](C)(C=O)[C@@H]5CC[C@@]4(C)[C@]3(C)C[C@@H](O)[C@@]12CO [CAMELLIASAPONIN B1] | 63.4 | 56.5 | 6.43 | 55.7 | 46.8 |  |  |  |  | 
2 | C[C@@H]1O[C@@H](OC[C@H]2O[C@@H](Oc3c(-c4ccc(O)cc4)oc4cc(O)cc(O)c4c3=O)[C@H](O[C@@H]3O[C@H](CO)[C@H](O)[C@H](O)[C@H]3O)[C@@H](O)[C@@H]2O)[C@H](O)[C@H](O)[C@H]1O [CAMELLIASIDE A] |  |  |  | > 125 |  | -14.7 |  |  |  | 
3 | C[C@@H]1O[C@@H](OC[C@H]2O[C@@H](Oc3c(-c4ccc(O)cc4)oc4cc(O)cc(O)c4c3=O)[C@H](O[C@@H]3OC[C@@H](O)[C@H](O)[C@H]3O)[C@@H](O)[C@@H]2O)[C@H](O)[C@H](O)[C@H]1O [CAMELLIASIDE B] |  |  |  | > 125 |  | -14.5 |  |  |  | 
4 | O=C(Nc1ccccc1)N(Cc1ccc(Cl)cc1)C1CCCC1 [PENCYCURON] |  |  |  | < 0.25 |  |  | 83.9 | 73.6 | 66.6 | 81.9
